Measurements of several laboratories.
Target: Alpha-2A adrenergic receptor (ADRA2A, Homo sapiens, UniProt P08913)
Residues used in one study (P08913 1-465): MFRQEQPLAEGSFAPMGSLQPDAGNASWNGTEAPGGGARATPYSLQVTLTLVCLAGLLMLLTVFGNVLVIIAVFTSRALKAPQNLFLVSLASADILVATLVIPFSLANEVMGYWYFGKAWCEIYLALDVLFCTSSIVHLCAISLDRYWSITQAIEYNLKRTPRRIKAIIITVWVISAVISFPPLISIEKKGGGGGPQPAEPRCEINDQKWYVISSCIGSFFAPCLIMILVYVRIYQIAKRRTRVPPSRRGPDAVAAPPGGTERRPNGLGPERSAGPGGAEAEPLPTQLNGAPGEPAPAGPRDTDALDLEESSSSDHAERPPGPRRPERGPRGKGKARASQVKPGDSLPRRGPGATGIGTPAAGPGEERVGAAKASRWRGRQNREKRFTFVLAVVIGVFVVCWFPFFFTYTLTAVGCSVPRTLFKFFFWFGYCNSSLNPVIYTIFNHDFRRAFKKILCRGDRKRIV

SMILES	assay	setting	quantity	value
CC(C)N1CCC[C@H]1CNC(=O)c1cn(C2CCCC2)c(=O)c2c1c1ccccc1n2C	ligand displacement, radioligand	10 µM	inhibition	37%
COCc1c(-c2cc3cc(C)cc(OC)c3s2)c2c(N)ncnn2c1CN1CCNC(=O)C1	ligand displacement, radioligand	10 µM	inhibition	26%
N#CC1(c2ccccn2)CCN(Cc2cc(C(=O)O)c(=O)n3ccccc23)CC1	cell-free assay	10 µM	inhibition	-25.7%
O=C(Nc1cccnn1)N1CCN([C@@H]2CCOc3cc(C(F)(F)F)ccc32)CC1	ligand displacement	20 µM	inhibition	7%
CC(C)Cn1cnc2c(N)nc3ccccc3c21	ligand displacement, radioligand	10 µM	inhibition	58%
Nc1ncc(-c2nc(N3CCOCC3)nc(N3CCOCC3)n2)c(C(F)F)n1	cell-free assay, radioligand	10 µM	remaining signal	114%
Clc1ccc2c(C3CCN(CCc4c[nH]c5ccccc45)CC3)c[nH]c2c1	ligand displacement, radioligand	10 µM	inhibition	82%
Cc1c(N2CCNCC2)nc2ccc(Br)cc2c1C(=O)NC[C@H](CCC(=O)O)c1ccccc1Cl	ligand displacement	10 µM	inhibition	65%
COc1ccc(S(=O)(=O)N2CCCCC2)cc1C	ligand displacement, radioligand	10 µM	inhibition	< 30%
